Source: ChEMBL document CHEMBL3611968, “Reengineered tricyclic anti-cancer agents” (Bioorg Med Chem, 2015)
Activity calls are given as the source filed them. The rule behind the calls is not given here.

What was measured:
[1] = tested on: NCI-H1650; experiment: Cytotoxicity against human NCI-H1650 cells assessed as growth inhibition after 48 hrs by MTT assay; assay type: functional
Summary of the method: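 H1650 cells were exposed to drug for 48 h at five concentrations bracketing 1–40 μM in 10 μM steps, with MTT read-out. GI50 is given only where the data form a sigmoidal dose response.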

[2] = tested on: NCI-H1650; experiment: Cell cycle arrest in human NCI-H1650 cells assessed as accumulation at sub-G1 phase at 1 to 40 uM by propidium iodide staining-based flow cytometric analysis; assay type: functional
[3] = target: RAC-alpha serine/threonine-protein kinase (Homo sapiens) (UniProt P31749); experiment: Inhibition of AKT phosphorylation in human NCI-H1650 cells at 20 to 40 uM after 12 hrs by Western blot analysis; assay type: cell-based
Chain of RAC-alpha serine/threonine-protein kinase (Homo sapiens) (P31749 whole entry): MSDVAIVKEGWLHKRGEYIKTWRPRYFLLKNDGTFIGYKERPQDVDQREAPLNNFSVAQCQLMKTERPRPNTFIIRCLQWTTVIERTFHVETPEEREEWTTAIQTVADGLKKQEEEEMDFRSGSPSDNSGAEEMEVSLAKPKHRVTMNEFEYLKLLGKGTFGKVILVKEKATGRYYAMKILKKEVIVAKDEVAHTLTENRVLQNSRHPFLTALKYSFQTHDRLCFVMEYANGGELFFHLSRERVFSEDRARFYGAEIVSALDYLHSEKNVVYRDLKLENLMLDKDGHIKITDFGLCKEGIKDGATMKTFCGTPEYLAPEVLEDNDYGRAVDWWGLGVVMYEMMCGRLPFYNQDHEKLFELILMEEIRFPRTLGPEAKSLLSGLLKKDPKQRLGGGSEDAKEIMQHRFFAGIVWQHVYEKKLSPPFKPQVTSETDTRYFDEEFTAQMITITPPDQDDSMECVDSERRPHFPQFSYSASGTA

[4] = target: D(1B) dopamine receptor (Homo sapiens) (UniProt P21918); experiment: Binding affinity to dopamine D5 receptor (unknown origin) at 0.1 mM by radioligand displacement assay relative to control
Chain of D(1B) dopamine receptor (Homo sapiens) (P21918 whole entry): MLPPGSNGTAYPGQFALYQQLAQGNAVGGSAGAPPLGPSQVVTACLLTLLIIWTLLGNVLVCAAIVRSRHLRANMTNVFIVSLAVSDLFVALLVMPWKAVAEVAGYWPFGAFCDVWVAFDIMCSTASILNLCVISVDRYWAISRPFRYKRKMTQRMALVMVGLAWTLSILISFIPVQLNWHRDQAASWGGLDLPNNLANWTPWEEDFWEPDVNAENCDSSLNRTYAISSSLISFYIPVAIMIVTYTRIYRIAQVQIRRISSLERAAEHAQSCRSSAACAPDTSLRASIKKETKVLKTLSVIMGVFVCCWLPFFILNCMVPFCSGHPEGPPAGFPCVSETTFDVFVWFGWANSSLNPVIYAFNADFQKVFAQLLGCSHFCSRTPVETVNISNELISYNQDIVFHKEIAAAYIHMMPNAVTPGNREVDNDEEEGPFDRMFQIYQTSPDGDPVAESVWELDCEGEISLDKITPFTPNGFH

[5] = target: D(1A) dopamine receptor (Homo sapiens) (UniProt P21728); experiment: Binding affinity to dopamine D1 receptor (unknown origin) at 1 mM by radioligand displacement assay relative to control
Chain of D(1A) dopamine receptor (Homo sapiens) (P21728 whole entry): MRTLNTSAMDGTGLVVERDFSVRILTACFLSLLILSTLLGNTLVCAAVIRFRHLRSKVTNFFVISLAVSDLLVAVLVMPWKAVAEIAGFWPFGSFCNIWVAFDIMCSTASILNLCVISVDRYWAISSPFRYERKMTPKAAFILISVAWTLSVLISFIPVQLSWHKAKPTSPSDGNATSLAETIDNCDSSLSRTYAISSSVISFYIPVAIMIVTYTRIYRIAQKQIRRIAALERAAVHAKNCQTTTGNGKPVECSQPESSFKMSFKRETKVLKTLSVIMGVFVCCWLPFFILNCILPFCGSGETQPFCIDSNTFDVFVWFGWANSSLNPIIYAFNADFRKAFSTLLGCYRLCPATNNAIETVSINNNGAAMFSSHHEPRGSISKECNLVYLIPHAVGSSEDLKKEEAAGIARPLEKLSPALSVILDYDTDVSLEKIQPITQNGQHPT

[6] = tested on: Mus musculus; experiment: Toxicity in mouse assessed as induction of lethargy at 10 mg/kg relative to control; assay type: organism-based; conditions: in vivo
[7] = target: T1, D(4) dopamine receptor (Homo sapiens) (UniProt P21917); experiment: Binding affinity to dopamine D4 receptor (unknown origin) at 0.1 mM by radioligand displacement assay relative to control
T1 sequence (whole entry): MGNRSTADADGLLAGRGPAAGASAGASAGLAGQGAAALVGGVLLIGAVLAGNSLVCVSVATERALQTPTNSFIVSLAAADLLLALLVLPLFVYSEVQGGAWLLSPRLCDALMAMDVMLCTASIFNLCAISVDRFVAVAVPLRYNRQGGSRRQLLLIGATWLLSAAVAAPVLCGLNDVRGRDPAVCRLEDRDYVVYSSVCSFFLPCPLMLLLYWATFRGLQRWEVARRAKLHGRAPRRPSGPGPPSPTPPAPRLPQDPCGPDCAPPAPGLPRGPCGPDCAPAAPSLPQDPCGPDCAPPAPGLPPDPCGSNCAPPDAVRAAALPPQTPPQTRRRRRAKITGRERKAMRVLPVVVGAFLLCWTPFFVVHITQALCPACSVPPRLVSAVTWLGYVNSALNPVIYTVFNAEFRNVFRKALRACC

[8] = target: D(1A) dopamine receptor (Homo sapiens) (UniProt P21728); experiment: Binding affinity to dopamine D1 receptor (unknown origin) at 0.1 mM by radioligand displacement assay relative to control
[9] = target: D(3) dopamine receptor (Homo sapiens) (UniProt P35462); experiment: Binding affinity to dopamine D3 receptor (unknown origin) at 1 mM by radioligand displacement assay relative to control
Chain of D(3) dopamine receptor (Homo sapiens) (P35462 whole entry): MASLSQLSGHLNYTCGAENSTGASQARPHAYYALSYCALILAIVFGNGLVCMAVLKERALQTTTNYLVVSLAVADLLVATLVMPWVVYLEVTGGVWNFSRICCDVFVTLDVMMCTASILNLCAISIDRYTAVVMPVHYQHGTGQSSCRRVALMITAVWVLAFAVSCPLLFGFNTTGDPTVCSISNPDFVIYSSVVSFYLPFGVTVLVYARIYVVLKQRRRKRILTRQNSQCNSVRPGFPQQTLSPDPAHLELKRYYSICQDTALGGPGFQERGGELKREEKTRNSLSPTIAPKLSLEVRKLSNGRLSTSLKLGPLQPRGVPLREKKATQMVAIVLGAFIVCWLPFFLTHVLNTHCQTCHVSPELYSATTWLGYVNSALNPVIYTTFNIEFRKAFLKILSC

[10] = target: D(2) dopamine receptor (Homo sapiens) (UniProt P14416); experiment: Binding affinity to dopamine D2 receptor (unknown origin) at 0.1 mM by radioligand displacement assay relative to control
Chain of D(2) dopamine receptor (Homo sapiens) (P14416 whole entry): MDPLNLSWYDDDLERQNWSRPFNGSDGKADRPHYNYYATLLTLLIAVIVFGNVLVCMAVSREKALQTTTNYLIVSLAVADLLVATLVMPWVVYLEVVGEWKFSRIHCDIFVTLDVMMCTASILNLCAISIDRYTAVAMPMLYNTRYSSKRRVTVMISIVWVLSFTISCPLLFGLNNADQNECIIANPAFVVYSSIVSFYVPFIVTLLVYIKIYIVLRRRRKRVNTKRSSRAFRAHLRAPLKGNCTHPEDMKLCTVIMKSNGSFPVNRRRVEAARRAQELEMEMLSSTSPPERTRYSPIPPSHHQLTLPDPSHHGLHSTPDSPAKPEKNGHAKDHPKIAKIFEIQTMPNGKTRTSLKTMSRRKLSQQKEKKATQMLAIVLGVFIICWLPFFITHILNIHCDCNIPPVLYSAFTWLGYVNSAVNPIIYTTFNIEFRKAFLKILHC

[11] = target: D(1B) dopamine receptor (Homo sapiens) (UniProt P21918); experiment: Binding affinity to dopamine D5 receptor (unknown origin) at 1 mM by radioligand displacement assay relative to control
[12] = target: D(3) dopamine receptor (Homo sapiens) (UniProt P35462); experiment: Binding affinity to dopamine D3 receptor (unknown origin) at 0.1 mM by radioligand displacement assay relative to control
[13] = target: D(2) dopamine receptor (Homo sapiens) (UniProt P14416); experiment: Binding affinity to dopamine D2 receptor (unknown origin) at 1 mM by radioligand displacement assay relative to control
[14] = target: T1, D(4) dopamine receptor (Homo sapiens); experiment: Binding affinity to dopamine D4 receptor (unknown origin) at 1 mM by radioligand displacement assay relative to control
[15] = tested on: NCI-H1650; experiment: Inhibition of ERK phosphorylation in human NCI-H1650 cells at 20 to 40 uM after 12 hrs by Western blot analysis; assay type: cell-based

Row | SMILES | GI50 ([1]; NCI-H1650, 48 h) [µM] | GI50 [1] | further results
1 | O=S(=O)(NCCCN1c2ccccc2CCc2ccc(Cl)cc21)c1cccc2ccccc12 | > 40 |  | 
2 | CCCN1c2ccccc2Sc2ccc(Cl)cc21 |  | inactive | 
3 | Cn1c(=O)oc2cc(S(=O)(=O)NCCCN3c4ccccc4CCc4ccccc43)ccc21 | > 40 |  | 
4 | O=S(=O)(NC1CCCC(=C2c3ccccc3CCc3ccccc32)C1)c1ccc(Cl)cc1 (stereo not given) | 17 |  | 
5 | COc1ccc(OC(=O)NCCCN2c3ccccc3Sc3ccc(Cl)cc32)cc1 |  | inactive | 
6 | O=S(=O)(NCCCN1c2ccccc2CCc2ccccc21)C(F)(F)F |  | inactive | 
7 | O=S(=O)(NCCCN1c2ccccc2CCc2ccccc21)N1CCOCC1 |  | inactive | 
8 | O=S(=O)(NC1CCOC2(C1)c1ccccc1CCc1ccccc12)c1ccc(OC(F)(F)F)cc1 (stereo not given) | > 40 |  | 
9 | O=C(NCCCN1c2ccccc2CCc2ccc(Cl)cc21)Nc1ccc(OC(F)(F)F)cc1 | > 40 |  | 
10 | O=S(=O)(NC1CCC(=C2c3ccccc3CCc3ccccc32)CC1)c1ccc(OC(F)(F)F)cc1 (stereo not given) | 20 |  | 
11 | CC(=O)NCCCN1c2ccccc2CCc2ccc(Cl)cc21 |  | inactive | 
12 | CC(C)S(=O)(=O)NCCCN1c2ccccc2CCc2ccc(Cl)cc21 |  | inactive | 
13 | CN1CCN(CCCN2c3ccccc3Sc3ccc(C(F)(F)F)cc32)CC1 [TRIFLUOPERAZINE] | 12.2 |  | Activity [2]: Active; inhibition [3]: Active; inhibition [4]: 81%; inhibition [5]: > 95%; Activity [6]: Toxic; inhibition [7]: 73%; inhibition [8]: > 95%; inhibition [9]: > 95%; inhibition [10]: > 95%; inhibition [11]: > 95%; inhibition [12]: > 95%; inhibition [13]: > 95%; inhibition [14]: > 95%; inhibition [15]: Active
14 | O=S(=O)(NCCCN1c2ccccc2CCc2ccc(Cl)cc21)c1ccccc1OC(F)(F)F | 25 |  | 
15 | O=S(=O)(NCCCN1c2ccccc2CCc2ccc(Cl)cc21)c1ccc(Cl)c(Cl)c1 | 21.3 |  | 
16 | O=S(=O)(c1ccc(OC(F)(F)F)cc1)N1CCC(=C2c3ccccc3CCc3ccccc32)CC1 |  | inactive | 
